In ChEMBL document CHEMBL4513216, “Probing the Open Global Health Chemical Diversity Library for Multistage-Active Starting Points for Next-Generation Antimalarials” (ACS Infect Dis, 2020) one finds cytotoxicity data, which are given here for 72 compounds.

The nature of the series: Toxicity liver stage against HepG2, at 10uM. On the set-up: test concentration 10 uM, cell line HepG2-A16-CD81EGFP. In kind it is cell-based. As to conditions: human, HepG2-A16-CD81EGFP cells; read-out: INHIBITION
In short, it runs like this: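 Uninfected HepG2-A16-CD81EGFP cells, 3 × 10^3 per well, 1536-well, plated on prespotted compound at 10 μM final, parasite-free screening media added to match infected plates; puromycin 10 μM positive, DMSO 0.5% negative; run in parallel with 48 h PbLuc assay at 37 °C, 5% CO2; viability by CellTiter-Glo luminescence, normalized to controls.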
In the case of `O=C(CN1CCOCC1)Nc1ncc(Br)cc1Br`, the cytotoxicity at 10 µM was determined as 10.2%.
With `C1CN(CCN2CCOCC2)CCN1` the figure was -11.5%; with `CC(C)(C)CNC[C@H]1Cn2c(-c3ccccc3)cnc2CO1`, -9.14%; with `O=C(O)CCn1ccc(=O)c2ccccc21`, 0.148%.
As for `O=C(Nc1cc(C(F)(F)F)ccc1Cl)c1ccc(N2CCCC2)nn1`, the cytotoxicity at 10 µM was -4.43%.
On to `O=S(=O)(c1cccs1)N1CCC(c2nc(-c3cccs3)no2)CC1`, for which the cytotoxicity at 10 µM worked out at 6.14%.
With `CC(C)(C)NC(=O)NCc1cnn2ccccc12`, the cytotoxicity at 10 µM was -11.9%.
Take `CC(=O)N1CCC(c2nn(C)c(=O)n2-c2ccccc2)CC1`: the cytotoxicity at 10 µM is -2.05%.
Turning to `Cc1csc(C(=O)NCCn2nc(-n3cncn3)ccc2=O)c1`, the cytotoxicity at 10 µM was found to be 2.06%.
Take `Cc1cccc(CN2CC3(CCN(C(=O)C4CC4)CC3)OCC2=O)n1`: the cytotoxicity at 10 µM was -4.67%.
Regarding `O=C(CCn1ccc2cc(Br)ccc21)/N=c1\[nH]nc(C2CCCO2)s1` (configuration not stated), the cytotoxicity at 10 µM was -2.31%.
With `CN(C)c1ccc(-c2cc(=O)n3c(n2)CCCCC3)cc1` the figure was -13.1%; with `c1coc(CN2Cc3nccn3CC(Cn3cncn3)C2)c1` (configuration not stated), -7.18%.
For `Cc1nn(C)c2c(NCc3cccnc3)nc(C3CC3)nc12`, the cytotoxicity at 10 µM is -9.84%.
On to `CN(C)C(=O)CN1CCCC(c2cncc(-c3cccc(Cl)c3)n2)C1` (configuration not stated), for which the cytotoxicity at 10 µM worked out at 24%.
For `Cc1ccc(CN2CCCC2(C(N)=O)c2cnccn2)c(C)c1` (configuration not stated), the cytotoxicity at 10 µM stood at 4.11%.
Regarding `Cc1nc(C2CCCN(C(=O)c3ccncc3)C2)c2sccn12` (configuration not stated), the cytotoxicity at 10 µM was -10.4%.
With `Cn1nc(C2CN(S(C)(=O)=O)C2)c2nccnc21`, the cytotoxicity at 10 µM is -13.2%.
In the case of `CO[C@H]1CN(Cc2ccc(F)c(F)c2)C[C@@]12CCCO2`, the cytotoxicity at 10 µM was -5.52%.
On to `CCc1noc(C)c1C(=O)N1CCC(c2[nH]ncc2S(C)(=O)=O)C1` (configuration not stated), for which the cytotoxicity at 10 µM is -6.94%.
As to `CC(C)(C)c1nc(CN(Cc2ccccc2F)C2CCCCC2)no1`, the cytotoxicity at 10 µM was -2.65%.
For `COc1ccc(C(C)NCc2scnc2C)cc1Cn1cccn1` (configuration not stated) the value was -3.53%; for `Cc1nc(Cn2cncc(Br)c2=O)no1`, -12.2%.
On to `CCN(C)Cc1cccc(CNC(=O)CSCc2ccncc2)c1`, for which the cytotoxicity at 10 µM amounted to 4.31%.
Turning to `Cc1cnn(CCNCc2c(C(C)C)nn(C)c2Cl)c1`, the cytotoxicity at 10 µM was -14%.
Regarding `O=C(Cn1cc(C2CC2)nn1)N(Cc1cccs1)CC1CCCO1` (configuration not stated), the cytotoxicity at 10 µM was -4.58%.
With `CCC(NCCn1cc(C)cn1)C(=O)Nc1cc(C)on1` (configuration not stated), the cytotoxicity at 10 µM was 4.52%.
Regarding `CN1CCN(CCNC(=O)C(OC2CCCC2)c2ccccc2)CC1` (configuration not stated), the cytotoxicity at 10 µM was -9.43%.
On to `O=c1oc(-c2cccs2)nn1CC(O)c1ccccc1F` (configuration not stated), for which the cytotoxicity at 10 µM was -14.7%.
With `CC(C)c1ncncc1C(=O)NCCN1CCCCCC1`, the cytotoxicity at 10 µM worked out at 5.15%.
As to `COCc1cccc(NC(=O)NCc2ncc(C)c(OC)c2C)c1`, the cytotoxicity at 10 µM is -1.21%.
For `CC(O)(CNC(=O)c1cccnc1-n1cccn1)c1cccs1` (configuration not stated) the value was 7.9%; for `Cc1nc(CN2CCCN(Cc3nc4c(F)cccc4[nH]3)CC2)no1`, 0.601%.
For the compound `CN(C)c1ncccc1CNCc1ccc(N2CCOCC2)cc1`, the cytotoxicity at 10 µM is 5.95%.
For the compound `CN1CCOC(C(=O)N2CCC3(CCCC3)CC2)C1` (configuration not stated), the cytotoxicity at 10 µM is -1.52%.
Turning to `Cc1noc(C)c1C(=O)N1C[C@@H]2CN(Cc3cccnc3)CCO[C@@H]2C1`, the cytotoxicity at 10 µM turned out to be 5.75%.
On to `O=c1c(-c2ccnc(N3CCCC[C@@H]3CO)n2)cnc2sccn12`, for which the cytotoxicity at 10 µM is -10.3%.
`CCc1nc(C)c(C2CC(=O)Nc3c2c(C(C)(C)C)nn3C)[nH]1` (configuration not stated): the cytotoxicity at 10 µM was determined as 2.63%.
With `CCNc1ncc(C(=O)NCc2csc(C)n2)cn1`, the cytotoxicity at 10 µM amounted to 12.5%.
Take `CC(=O)N1CCC(N2CCOC(CC3CCCCC3)C2)CC1` (configuration not stated): the cytotoxicity at 10 µM turned out to be 6.46%.
`Cc1ccc2nc(C(=O)N3CC(n4nc(C)cc4C)C3)cn2c1`: the cytotoxicity at 10 µM was determined as 5.53%.
For the compound `COc1ccc(C(=O)N2C[C@@H](O)[C@H](NCc3cnc(C)cn3)C2)cc1`, the cytotoxicity at 10 µM came out at 3.34%.
Turning to `COCCN(C)C[C@H]1C[C@@H](CO)CN(C(=O)c2ccn(C)c(=O)c2)C1`, the cytotoxicity at 10 µM was 2.14%.
On to `CCC1CN(Cc2nc(C(C)C)no2)CCC(=O)N1Cc1ccccc1` (configuration not stated), for which the cytotoxicity at 10 µM was 5.08%.
As to `Nc1cc(-c2cc(O)cc(C(=O)O)c2)c2cc[nH]c2n1`, the cytotoxicity at 10 µM is 6.77%.
For `Cc1cc2[nH]c(CN3CCOC(c4ccc(Cl)cc4)C3)cc(=O)n2n1` (configuration not stated) the value was 1.91%; for `Cc1ccc(OC2CCN(C(=O)Cc3c(C)[nH]c(=O)[nH]c3=O)CC2)cc1`, 6.45%; for `Cn1cc(CN2CCC(CCC(=O)NC3CC3)CC2)cn1`, 9.27%.
With `COCCn1ccnc1C1CCCN(C(=O)c2ccncc2F)C1` (configuration not stated) the figure was 0.0773%; with `Cc1ccc2nc(N3CCN(CC(=O)NC(C)C)CC3)cc(C)c2c1`, -14.7%.
On to `CC(C)(C)C(Cn1cccn1)NC(=O)c1ccco1` (configuration not stated), for which the cytotoxicity at 10 µM was -5.5%.
Turning to `CCC(CCN)n1ccc(C(F)(F)F)n1` (configuration not stated), the cytotoxicity at 10 µM is -11.2%.
`Fc1ccc(CN2CCC(c3n[nH]c4nccnc34)CC2)cc1F`: the cytotoxicity at 10 µM is -11.8%.
As to `CCOc1ccc(Cl)c(C(=O)NCCS(N)(=O)=O)n1`, the cytotoxicity at 10 µM is -8.72%.
Consider `Cc1cnn(CC2CN(Cc3nc(C)c4ccccc4n3)CCO2)c1` (configuration not stated), for which the cytotoxicity at 10 µM is -35.6%.
`CCc1nncn1CCNC(=O)N1CCN(Cc2ccccc2)CC1`: the cytotoxicity at 10 µM was found to be 3.84%.
Turning to `Cc1ocnc1C(=O)N1CCCN(Cc2cscn2)CC1`, the cytotoxicity at 10 µM is -7.22%.
For `COCCOc1ccccc1C(=O)N(C)Cc1ncc(C)c(OC)c1C` the value was -1.61%; for `CC(C)c1n[nH]c(C2CN(Cc3nnc(C4CC4)n3C)CCO2)n1` (configuration not stated), -10.3%.
As to `Cc1cccc(-n2c(C)cc(C(=O)N3CCn4c(C)nnc4C3)c2C)c1`, the cytotoxicity at 10 µM is -4.86%.
With `CC(C(=O)N1CCCN(c2ncccc2C#N)CC1)n1cccn1` (configuration not stated) the figure was -4.3%; with `CCNc1cc2c(nn1)CCN(C(=O)c1cc3nc(C)ccc3o1)C2`, -3.85%; with `NC(=O)c1csc(C(=O)N2CCCC(n3ccnc3)C2)c1` (configuration not stated), -2.07%.
For `Cc1nc(Cc2ccc(F)cc2)cc(C2COCCN2)n1` (configuration not stated), the cytotoxicity at 10 µM worked out at 3.44%.
In the case of `COc1ccc(CC(=O)N2C[C@@H]3COC[C@]3(CN(C)C)C2)cc1`, the cytotoxicity at 10 µM was -3.01%.
Turning to `CCC1=N[C@@]2(CC[C@@H]3CN(Cc4ccc(Cl)cc4)C[C@@H]32)C(=O)N1`, the cytotoxicity at 10 µM came to 3.6%.
On to `c1cnc2c(c1)cc([C@H]1CCCO1)n2CCN1CCCCC1`, for which the cytotoxicity at 10 µM was 4.99%.
Turning to `COc1c(CNCc2cccc(CN(C)C)c2)c(C)nn1C`, the cytotoxicity at 10 µM is -9.95%.
`c1cncc(COCc2nnc3n2CCN(Cc2ccoc2)C3)c1`: the cytotoxicity at 10 µM was -11.2%.
Regarding `CC(C)N1CCOCC2(CCCN(C(=O)CCc3cccnc3)C2)C1` (configuration not stated), the cytotoxicity at 10 µM was found to be 2.66%.
With `Cc1ccsc1CN1CCc2nc3ccsc3c(=O)n2CC1`, the cytotoxicity at 10 µM was 8.52%.
As for `CN1C(=O)[C@@H]2CC[C@H]1CN(C(=O)c1csc(Cc3ccccc3)n1)C2`, the cytotoxicity at 10 µM was 3.75%.
